# Assay outcomes from PubChem BioAssay.
# This is one part of a sample in which hits are shown more often than they occur.
# INS-1E rescue: rescue of cytokine-induced death in INS-1E beta cells; AID 488910; INS-1E cytokine-induced death, ATP luminescence, 48 h; normalised: neutral wells 0, positive control 100; 20,000 compounds, 0.1% hits; protection from cytokine-induced ATP loss, % at 10 µM;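 active = mean replicate protection from cytokine-induced ATP loss at least 50% and at least 75% of replicates each reaching 50%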
#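 Material: INS-1E rat cells; Quantity: 8000 cells/well; Buffer or medium: phenol-red-free RPMI with 5% fetal bovine serum; Probe or stimulus: cytokine cocktail of IFN-γ, TNF-α and IL-1β; Compound dosing: single test concentration per compound, delivered by pin transfer; Incubation: 48 h co-treatment, 10 min post-lysis read; Signal: CellTiter-Glo luminescence.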
# A1 apoptosis 2: blocks A1, raising caspase activity; MEF A1-2A-BIM cells, caspase-Glo luminescence, 3 h; percent of clofoctol response, DMSO zero; caspase activation, % (concentration not given with the values); 24,000 tested, under 10 active; in the data active = caspase activation above about 5.9%
#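 Material: A1-2A-BIM-expressing MEF cells. Buffer or medium: RPMI-1640 plus 10% FBS. Incubation: cells settled overnight, compound exposure 3 h at 37 °C, 5% CO2. Signal: Caspase-Glo 3/7 luminescence, 1 h at room temperature.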
# T cruzi HTS: blocks T. cruzi growth inside host cells; intracellular Trypanosoma cruzi in host cells, plate reader; 22,000 compounds, 4.9% hits; activity score (inhibition), % at 5.01 µM; in the data active = activity score above about 55%;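 note: parasites and compound incubated about four days before reading; 0% = median of neutral control wells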
# * hit, by the source's call; / = no result given.
SMILES,INS-1E rescue,A1 apoptosis 2,T cruzi HTS
C[C@@H]1CCCCO[C@H](CN(C)C(=O)Nc2ccc(F)cc2)[C@H](C)CN([C@H](C)CO)C(=O)c2cc(NS(=O)(=O)c3ccc(Cl)cc3)ccc2O1,/,1,/
CCOC(=O)[C@H](Cc1ccccc1)NC(=O)Cn1cc(COc2ccccc2/C=C(C)/C=C/C(=O)NO)nn1,/,1,/
CCn1c2ccccc2c2cc(/C=N/NC(=O)c3ccccc3O)ccc21,-3,1,17
C[C@H](CO)N1C[C@H](C)[C@@H](CN(C)C(=O)Nc2ccc(C(F)(F)F)cc2)Oc2c(NC(=O)c3nc4ccccc4s3)cccc2C1=O,-11,-1,58*
C[C@@H]1CCCCO[C@@H](CN(C)Cc2ccccc2)[C@@H](C)CN([C@H](C)CO)C(=O)c2cc(NC(=O)Nc3ccc(F)cc3)ccc2O1,-13,/,62*
COc1ccc(C#Cc2cnc3c(c2)C(=O)N([C@H](C)CO)C[C@H](C)[C@H](CN(C)C)O3)cc1OC,/,0,83*
C[C@@H]1CN([C@@H](C)CO)C(=O)c2cccc(NC(=O)CCCCCC(=O)Nc3ccccc3N)c2O[C@H]1CN(C)Cc1ccccc1,19,-1,72*
Cc1ccc(S(=O)(=O)Nc2ccc3c(c2)C(=O)N([C@H](C)CO)C[C@@H](C)[C@@H](CN(C)Cc2ccc(-c4ccccc4)cc2)O3)cc1,-20,3,30
Cc1cccc(CN(C)C[C@@H]2Oc3ncc(C#CCN(C)C)cc3C(=O)N([C@H](C)CO)C[C@@H]2C)c1,/,/,3
C[C@@H]1CN([C@H](C)CO)C(=O)Cc2cc(NC(=O)Nc3ccc(C(F)(F)F)cc3)ccc2O[C@@H]1CN(C)Cc1ccc(C(F)(F)F)cc1,-65,1,68*
C[C@@H]1CN([C@H](C)CO)C(=O)c2cccc(NC(=O)Nc3cccc4ccccc34)c2O[C@@H]1CN(C)Cc1ccc(Cl)c(Cl)c1,-19,0,12
C[C@@H]1CN([C@H](C)CO)C(=O)c2cc(NS(=O)(=O)c3ccc(F)cc3)ccc2O[C@@H](C)CCCCO[C@H]1CN(C)Cc1ccc(C(F)(F)F)cc1,/,2,/
COc1ccc(S(=O)(=O)Nc2ccc3c(c2)C(=O)N([C@H](C)CO)C[C@@H](C)[C@H](CN(C)Cc2ccc(C(F)(F)F)cc2)OCCCC[C@@H](C)O3)cc1,/,0,/
C[C@H]1CN([C@@H](C)CO)C(=O)Cc2cc(NC(=O)Nc3ccc(C(F)(F)F)cc3)ccc2O[C@@H]1CN(C)Cc1ccc(Cl)c(Cl)c1,-12,/,-5
C=CCOc1ccccc1/C=N/NC(=O)c1cccc(C(=O)NO)c1,7,/,-18
C[C@H](CO)N1C[C@H](C)[C@@H](CN(C)Cc2ccc(Oc3ccccc3)cc2)Oc2ccc(NC(=O)Nc3cccc4ccccc34)cc2CC1=O,/,-1,/
O=C(CCCCCCC(=O)Nc1ccccc1O)N/N=C/c1cc(O)ccc1O,6,/,0
C[C@@H]1CN([C@@H](C)CO)C(=O)c2cc(NC(=O)Nc3cccc4ccccc34)ccc2O[C@@H]1CN(C)Cc1ccc(Oc2ccccc2)cc1,-57,0,57*
C[C@H]1CN([C@@H](C)CO)C(=O)Cc2cc(NS(=O)(=O)c3ccc(Cl)cc3)ccc2O[C@H]1CN(C)CC1CCCCC1,-18,3,73*
C[C@@H]1CN([C@H](C)CO)C(=O)c2cccc(NC(=O)Nc3ccc(C(F)(F)F)cc3)c2O[C@@H]1CN(C)Cc1ccc(Oc2ccccc2)cc1,-54,/,79*
C[C@H](CO)N1C[C@H](C)[C@@H](CN(C)Cc2ccncc2)Oc2c(NC(=O)CCCCCC(=O)Nc3ccccc3N)cccc2C1=O,-12,1,8
C[C@H](CO)N1C[C@H](C)[C@H](CN(C)C(=O)NC2CCCCC2)Oc2ncc(C#Cc3cccc(F)c3)cc2C1=O,/,/,63*
C[C@@H]1CN([C@H](C)CO)C(=O)c2cccc(NC(=O)c3ccncc3)c2O[C@H]1CN(C)Cc1ccncc1,4,1,-16
O=C(O)CCCCCC(=O)N/N=C/c1ccoc1,-3,0,-8
C[C@@H]1CN([C@H](C)CO)C(=O)c2cc(NC(=O)Nc3ccc(C(F)(F)F)cc3)ccc2O[C@@H]1CN(C)Cc1ccc(C(F)(F)F)cc1,-27,/,25
SMILES,INS-1E rescue,A1 apoptosis 2,T cruzi HTS
C[C@@H]1CCCCO[C@H](CN(C)Cc2ccc(Cl)c(Cl)c2)[C@@H](C)CN([C@H](C)CO)C(=O)c2cc(NS(=O)(=O)c3cccs3)ccc2O1,-24,/,17
C[C@@H]1CN([C@@H](C)CO)C(=O)c2cccc(NS(=O)(=O)c3ccc(Cl)cc3)c2O[C@@H]1CN(C)Cc1ccc(-c2ccccc2)cc1,-73,0,63*
O=C(CCCCCCC(=O)Nc1ccccc1O)N/N=C/c1ccc(C(=O)O)cc1,-1,/,-10
CCO/N=[N+](\[O-])N1CCCC1,/,1,/
CN(C)CCCCNC(=O)[C@@H]1C[C@@H]2C(=O)N[C@@H](Cc3ccccc3)C(=O)N2[C@@H]1c1ccc(O)cc1,/,0,/
C=CCNC(=O)[C@@H]1[C@H]2C(=O)O[C@H](c3ccccc3)[C@H](c3ccccc3)N2[C@H](c2ccc(OCCO)cc2)[C@@]12C(=O)Nc1ccccc12,/,-1,/
COc1ccc(S(=O)(=O)N(C)C[C@H]2Oc3ccc(NC(=O)Nc4ccc(C(F)(F)F)cc4)cc3CC(=O)N([C@H](C)CO)C[C@H]2C)cc1,3,0,65*
